pIC50: −log10 of the molar value. Calls of active or inactive are those of the source. No cut-off for these calls is given here.
What was measured:
HeLa [1] = test: Induction of apoptosis in human HeLa cells assessed as necrotic cells at 1 uM incubated for 48 hrs by annexin-V-FITC and PI staining based flow cytometry analysis (reference value: 0.18 %); type: functional
HeLa [2] = test: Induction of cell cycle arrest in human HeLa cells assessed as upregulation of cyclinB1 protein expression at 0.8 to 3.2 uM by Western blot analysis; type: functional, cell-based; conditions: dose 0.8-3.2 µM
Summary of the method: (§1)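 HeLa cells were treated with graded concentrations or DMSO, washed in PBS and lysed. Protein was measured by BCA, separated by SDS-PAGE and transferred to PVDF. Membranes were blocked in 5% BSA/TBST, incubated with primary antibodies overnight at 4 °C, then with HRP secondary antibodies. Bands were detected by chemiluminescence.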

A2780 [3] = test: Antiproliferative activity against human A2780 cells assessed as reduction in cell viability incubated for 48 hrs by MTT assay; type: functional, cell-based; conditions: A2780, 48 h
Summary of the method: (§2)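 Cells were grown in DMEM with 10% FBS and penicillin/streptomycin at 37 °C and 5% CO2. They were seeded for 24 h, then treated with graded concentrations for 48 h. MTT (5 mg/mL) was added for a further 4 h at 37 °C. Formazan was dissolved in DMSO and absorbance read at 570 nm. IC50 was taken from the concentration-response curve.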

A2780 [4] = test: Antitumor activity against human A2780 cells xenografted in Balb/c mouse assessed as tumor growth inhibition administered every two days by caliper analysis; type: functional; conditions: dose 25-50 mg/kg
Summary of the method: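 Nude mice carried A2780 cells implanted in PBS in the right flank. When tumors reached 100 mm³, mice were randomized into four groups (n = 10): vehicle, 25 or 50 mg/kg test compound, and PTX 10 mg/kg. Dosing was every two days; vehicle was 10% castor oil and 10% DMSO in PBS. Volume (π/6 × length × width²) and body weight were measured by caliper and scale at each dose. Tumors were excised and weighed at the end.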

HeLa [5] = test: Antiproliferative activity against human HeLa cells assessed as reduction in cell viability incubated for 48 hrs by MTT assay; type: functional, cell-based; summary of the method: as §2
HeLa [6] = test: Induction of apoptosis in human HeLa cells assessed as late apoptotic cells at 1 uM incubated for 48 hrs by annexin-V-FITC and PI staining based flow cytometry analysis (reference value: 0.23 %); type: functional
HeLa [7] = test: Induction of apoptosis in human HeLa cells assessed as early apoptotic cells at 8 uM incubated for 48 hrs by annexin-V-FITC and PI staining based flow cytometry analysis (reference value: 2.25 %); type: functional
Jurkat [8] = test: Induction of DNA damage in human Jurkat cells at 100 to 400 nM incubated for 48 hrs by EB staining based analysis; type: functional, cell-based; conditions: dose 100-400 nM
Summary of the method: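 Jurkat cells were exposed to graded concentrations, MMC 200 nM positive control or DMSO for 48 h at 37 °C, with work done in darkness. Cells were embedded in LM agarose on comet slides and lysed for 2 h at 4 °C. Slides were unwound in 1 mM EDTA/200 mM NaOH for 30 min, electrophoresed at 25 V for 15 min, stained with ethidium bromide and imaged by fluorescence microscopy. Tail moment was scored.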

Jurkat [9] = test: Induction of DNA damage in human Jurkat cells assessed as upregulation of GADD45alpha protein expression incubated for 48 hrs by Western blot analysis; type: functional, cell-based; conditions: dose 2-8 µM
HeLa [10] = test: Induction of cell cycle arrest in human HeLa cells assessed as increase in accumulation of cells at G2/M phase incubated for 24 hrs by PI staining based flow cytometry analysis; type: functional; conditions: dose 0.4-3.2 µM
Summary of the method: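 HeLa cells were grown for 24 h, then treated with graded concentrations or DMSO for 24 h. Cells were fixed in 75% ethanol at −20 °C overnight, treated with RNase A and stained with PI in PBS in the dark at room temperature. DNA content was measured by flow cytometry.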

HCT-116 = test: Antiproliferative activity against human HCT-116 cells assessed as reduction in cell viability incubated for 48 hrs by MTT assay; type: functional, cell-based; conditions: HCT-116, 48 h; summary of the method: as §2
HeLa [11] = test: Induction of apoptosis in human HeLa cells assessed as late apoptotic cells at 2 uM incubated for 48 hrs by annexin-V-FITC and PI staining based flow cytometry analysis (reference value: 0.23 %); type: functional
A549 = test: Antiproliferative activity against human A549 cells assessed as reduction in cell viability incubated for 48 hrs by MTT assay; type: functional, cell-based; conditions: A549, 48 h; summary of the method: as §2
HeLa [12] = test: Induction of apoptosis in human HeLa cells assessed as late apoptotic cells at 8 uM incubated for 48 hrs by annexin-V-FITC and PI staining based flow cytometry analysis (reference value: 0.23 %); type: functional
HeLa [13] = test: Induction of apoptosis in human HeLa cells assessed as early apoptotic cells at 1 uM incubated for 48 hrs by annexin-V-FITC and PI staining based flow cytometry analysis (reference value: 2.25 %); type: functional
HeLa [14] = test: Induction of apoptosis in human HeLa cells assessed as viable cells at 8 uM incubated for 48 hrs by annexin-V-FITC and PI staining based flow cytometry analysis (reference value: 97.34 %); type: functional; conditions: read-out: Activity
HeLa [15] = test: Induction of apoptosis in human HeLa cells assessed as late apoptotic cells at 4 uM incubated for 48 hrs by annexin-V-FITC and PI staining based flow cytometry analysis (reference value: 0.23 %); type: functional
HeLa [16] = test: Induction of cell cycle arrest in human HeLa cells assessed as upregulation of p-histone-H3 protein expression at 0.8 to 3.2 uM by Western blot analysis; type: functional, cell-based; conditions: dose 0.8-3.2 µM; summary of the method: as §1
HeLa [17] = test: Induction of apoptosis in human HeLa cells assessed as early apoptotic cells at 2 uM incubated for 48 hrs by annexin-V-FITC and PI staining based flow cytometry analysis (reference value: 2.25 %); type: functional
HeLa [18] = test: Induction of apoptosis in human HeLa cells assessed as viable cells at 2 uM incubated for 48 hrs by annexin-V-FITC and PI staining based flow cytometry analysis (reference value: 97.34 %); type: functional; conditions: read-out: Activity
HeLa [19] = test: Inhibition of colony formation in human HeLa cells incubated for 48 hrs followed by replacement with fresh medium and further incubation for 7 to 10 days by gentian violet staining based assay; type: functional, cell-based; conditions: dose 0.5-8 µM
Summary of the method: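 HeLa cells in six-well plates were grown for 24 h at 37 °C, then treated with graded concentrations or DMSO for 48 h. Medium was replaced with fresh medium for a further 7–10 days. Colonies were stained with gentian violet for 30 min, washed with PBS and counted relative to control.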

HeLa [20] = test: Induction of apoptosis in human HeLa cells assessed as necrotic cells at 4 uM incubated for 48 hrs by annexin-V-FITC and PI staining based flow cytometry analysis (reference value: 0.18 %); type: functional
HeLa [21] = test: Induction of apoptosis in human HeLa cells assessed as necrotic cells at 2 uM incubated for 48 hrs by annexin-V-FITC and PI staining based flow cytometry analysis (reference value: 0.18 %); type: functional
HeLa [22] = test: Induction of apoptosis in human HeLa cells assessed as upregulation of PARP cleavage by Western blot analysis; type: functional, cell-based; conditions: dose 2-8 µM; summary of the method: as §1
HeLa [23] = test: Induction of cell cycle arrest in human HeLa cells assessed as upregulation of BubR1 protein expression at 0.8 to 3.2 uM by Western blot analysis; type: functional, cell-based; conditions: dose 0.8-3.2 µM; summary of the method: as §1
Jurkat [24] = test: Induction of DNA damage in human Jurkat cells assessed as upregulation of Bax protein expression incubated for 48 hrs by Western blot analysis; type: functional, cell-based; conditions: dose 2-8 µM
HeLa [25] = test: Induction of apoptosis in human HeLa cells assessed as upregulation of p53 protein expression by Western blot analysis; type: functional, cell-based; conditions: dose 2-8 µM; summary of the method: as §1

COc1ccc(C2N=C2c2cc(OC)c(OC)c(OC)c2)cc1F (configuration not stated) was tested, and the Activity (HeLa [1]) was 0.28%, the Activity (HeLa [2]) was “Active” and the pIC50 (A2780 [3]) was 6.80. For the same molecule, the TGI (A2780 [4]) was “Dose-dependent effect”, the pIC50 (HeLa [5]) was 6.06 and the Activity (HeLa [6]) was 1.38%. For the same molecule, the Activity (HeLa [7]) was 50.47%, the Activity (Jurkat [8]) was “Active” and the Activity (Jurkat [9]) was “Dose-dependent effect”. For the same molecule, the Activity (HeLa [10]) was “Dose-dependent effect”, the pIC50 (HCT-116) was 6.20 and the Activity (HeLa [11]) was 5.72%. The pIC50 (A549) was 5.92, the Activity (HeLa [12]) was 7.79% and the Activity (HeLa [13]) was 2.86%. The viability at 8 µM (HeLa [14]) was 39.6%, the Activity (HeLa [15]) was 7.52% and the Activity (HeLa [16]) was “Active”. The Activity (HeLa [17]) was 18.98%, the viability at 2 µM (HeLa [18]) was 74.7% and the inhibition (HeLa [19]) was “Dose-dependent effect”. The Activity (HeLa [20]) was 0.56%, the Activity (HeLa [21]) was 0.65% and the Activity (HeLa [22]) was “Dose-dependent effect”. The Activity (HeLa [23]) was “Active”, the Activity (Jurkat [24]) was “Dose-dependent effect” and the Activity (HeLa [25]) was “Dose-dependent effect”.
